For 49 compounds, IC50, Ki and inhibition results are on record in ChEMBL document CHEMBL1770135, “Acylideneoxoindoles: a new class of reversible inhibitors of human transglutaminase 2” (Bioorg Med Chem Lett, 2011).

Structures are written as SMILES. Calls of active or inactive are those of the source. No cut-off for these calls is given here. A value given as a limit tells only on which side of the number the result lay.

The target of assay [1] is T1, Protein-glutamine gamma-glutamyltransferase (Homo sapiens, UniProt P21980).
T1 sequence (P21980 whole entry): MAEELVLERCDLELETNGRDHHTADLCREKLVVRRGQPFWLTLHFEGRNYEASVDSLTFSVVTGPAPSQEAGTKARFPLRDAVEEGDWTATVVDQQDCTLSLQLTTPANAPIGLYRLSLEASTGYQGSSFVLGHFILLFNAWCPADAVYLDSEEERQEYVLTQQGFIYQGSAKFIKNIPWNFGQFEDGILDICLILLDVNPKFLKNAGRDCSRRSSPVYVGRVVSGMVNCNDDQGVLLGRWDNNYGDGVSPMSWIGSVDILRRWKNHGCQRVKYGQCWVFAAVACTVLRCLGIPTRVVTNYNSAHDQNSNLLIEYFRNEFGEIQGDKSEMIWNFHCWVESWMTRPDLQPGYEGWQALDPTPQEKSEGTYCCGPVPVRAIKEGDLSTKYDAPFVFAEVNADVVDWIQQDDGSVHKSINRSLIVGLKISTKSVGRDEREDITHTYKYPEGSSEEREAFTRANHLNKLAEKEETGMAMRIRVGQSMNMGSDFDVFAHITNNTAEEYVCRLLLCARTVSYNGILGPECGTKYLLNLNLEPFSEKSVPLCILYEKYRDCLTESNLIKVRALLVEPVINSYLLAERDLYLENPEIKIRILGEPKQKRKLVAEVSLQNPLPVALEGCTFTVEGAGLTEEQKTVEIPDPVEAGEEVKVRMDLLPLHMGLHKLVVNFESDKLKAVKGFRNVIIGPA
The assay is described as follows: Inhibition of human transglutaminase 2 using Cbz-Gln-Gly as a substrate by GDH-coupled assay. The gist of the method:
(§1)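 Glutamate dehydrogenase-coupled deamidation assay with human TG2 at 0.5 µM and Cbz-Gln-Gly as acyl donor substrate. […] Ki values were derived from kinetic analysis in a mixed inhibition model, with α taken as the Ki'/Ki ratio. Errors were typically under 10%.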

The target in assay [2] is T1, Protein-glutamine gamma-glutamyltransferase. The assay is described as follows: Inhibition of human transglutaminase 2 using ZGBC as a substrate after 30 to 60 mins by fluorometric assay. The essentials:
(§2)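 Direct fluorometric assay following TG2-catalysed release of 7-hydroxycoumarin from an ester substrate, with human TG2 at 15 nM. […] Ki and α were derived from a mixed inhibition model, with α as the Ki'/Ki ratio.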

The target of assay [3] is T2, Protein-glutamine gamma-glutamyltransferase (Homo sapiens) (UniProt P21980).
T2 sequence (whole entry): T1 sequence (P21980 whole entry)
Put plainly: Partial inhibition of human transglutaminase 2 using Cbz-Gln-Gly as a substrate by GDH-coupled assay. Conditions: concentration not given here. The essentials:
as §1

Assay [4] concerns the target T2, Protein-glutamine gamma-glutamyltransferase (Homo sapiens). The assay is described as follows: Partial inhibition of human transglutaminase 2 using ZGBC as a substrate after 30 to 60 mins by fluorometric assay. Further details: concentration or dose not given beside the values. The gist of the method:
as §2

The target is the same in assay [5]. As to conditions: 2 to 8 uM.

By IC50 is commonly meant the concentration at which inhibition is half-maximal. As a reminder, the Ki is the dissociation constant of the complex between target and ligand, obtained from inhibition or displacement. In assay [1], `CC(=O)/C=C1/C(=O)Nc2cccc(Cl)c21` had a half-maximal inhibitory concentration (IC50) of 1500 nM and a Ki of 700 nM.

For `O=C1Nc2ccccc2C1=O` [ISATIN], the half-inhibitory concentration (IC50) in assay [1] is greater than 250000 nM.

Regarding `COc1ccccc1C(=O)/C=C1/C(=O)Nc2cccc(Cl)c21`, the IC50 in assay [1] stood at 900 nM; in assay [2], 740 nM.

Regarding `O=C(/C=C1/C(=O)N(Cc2ccccc2)c2cccc(Cl)c21)c1cccnc1`, the IC50 in assay [1] was determined as 1500 nM; in assay [2], 360 nM. The inhibitory constant (Ki) amounted to 410 nM in assay [1] and 1000 nM in assay [2].

For `Cc1ccc2c(c1)/C(=C\C(=O)c1cccnc1)C(=O)N2`, the IC50 in assay [1] is 6300 nM; in assay [2], 4500 nM.

With `O=C1Nc2ccccc2/C1=C1/Nc2ccccc2C1=O` [INDIRUBIN], the IC50 in assay [1] was greater than 100000 nM.

In the case of `O=C1Nc2cccc(Cl)c2/C1=C\C(=O)c1cncc(Br)c1`, the IC50 came to 1400 nM in assay [1] and 970 nM in assay [2].

Consider `CN(C)C(=O)CN1C(=O)/C(=C/C(=O)c2cccnc2)c2c(Cl)cccc21`, for which the IC50 was 5500 nM in assay [1] and 9200 nM in assay [2].

For the compound `O=C(/C=C1/C(=O)N(c2ccccc2)c2cccc(Cl)c21)c1cccnc1`, the half-inhibitory concentration (IC50) in assay [1] was 800 nM; in assay [2], 570 nM.

Usually inhibition stands for the relative decrease from the control value, in per cent. Turning to `O=C1Nc2cc(Br)ccc2/C1=C\C(=O)c1cccnc1`, the inhibition in assay [3] is 35%; in assay [4] it was 65%. Further, the figures for the half-maximal inhibitory concentration (IC50) in assay [1] and in assay [2] were 1500 nM and 360 nM, respectively.

Consider `COc1ccc(C(=O)/C=C2/C(=O)Nc3cccc(Cl)c32)cc1`, for which the figures for the IC50 in assay [1] and in assay [2] were 1100 nM and 1300 nM, respectively.

Take `COC(=O)c1cccc(CN2C(=O)/C(=C/C(=O)c3cccnc3)c3c(Cl)cccc32)c1`: the values for the half-maximal inhibitory concentration (IC50) in assay [1] and in assay [2] were 1100 nM and 5600 nM, respectively.

For the compound `O=C(/C=C1/C(=O)N(CCc2ccccc2)c2cccc(Cl)c21)c1cccnc1`, the IC50 was found to be 1500 nM in assay [1] and 2900 nM in assay [2].

In assay [1], `O=C1Nc2cccc(Cl)c2/C1=C\C(=O)c1cccnc1` displayed an IC50 of 900 nM and a Ki of 1300 nM. In assay [2], this compound gave an IC50 of 1700 nM.

For `O=C1Nc2cccc(Cl)c2/C1=C\C(=O)c1ccccc1`, the figures for the IC50 in assay [1] and in assay [2] were 2800 nM and 20000 nM, respectively. This compound also came in with a Ki in assay [1] of 3300 nM.

As to `CC(C)N1C(=O)/C(=C/C(=O)c2cccnc2)c2c(Cl)cccc21`, the half-maximal inhibitory concentration (IC50) in assay [1] stood at 1400 nM; in assay [2] it was 1500 nM.

On to `Nc1cccc(C(=O)/C=C2/C(=O)Nc3cccc(Cl)c32)c1`, for which the figures for the IC50 in assay [1] and in assay [2] were 1400 nM and 1800 nM, respectively.

In the case of `O=C1Nc2cc(Cl)ccc2/C1=C\C(=O)c1cccnc1`, the inhibition entry in assay [5] was “Active”. In addition, the inhibition in assay [3] stood at 70%. In assay [1], this compound came in with an IC50 of 2100 nM and a Ki of 5300 nM. The compound also returned a half-maximal inhibitory concentration (IC50) in assay [2] of 20000 nM.

With `CC(C)CN1C(=O)/C(=C/C(=O)c2cccnc2)c2c(Cl)cccc21`, the results for the IC50 in assay [1] and in assay [2] were 1000 nM and 4100 nM, respectively.

As for `O=C(/C=C1/C(=O)N(CCCc2ccccc2)c2cccc(Cl)c21)c1cccnc1`, the results for the IC50 in assay [1] and in assay [2] were 1300 nM and 1000 nM, respectively.

On to `O=C1Nc2ccc(Cc3ccc4c(c3)C(=O)C(=O)N4)cc2C1=O`, for which, in assay [1], half-maximal inhibition (IC50) required 30000 nM and the affinity, expressed as Ki, was 15000 nM.

For the compound `O=C1Nc2ccccc2/C1=C1\C(=O)Nc2ccccc21` [ISOINDIGO], in assay [1], the IC50 is 8000 nM and the inhibitory constant (Ki) is 41000 nM.

As to `O=C1Nc2cccc(Br)c2/C1=C\C(=O)c1cccnc1`, in assay [1], the concentration for half-maximal inhibition (IC50) came to 900 nM and the Ki turned out to be 400 nM. In addition, in assay [2], the IC50 turned out to be 1000 nM and the Ki is 250 nM.

In the case of `CC(=O)/C=C1/C(=O)Nc2c(Cl)cccc21`, the IC50 in assay [1] came out at 4700 nM; in assay [2] it was 3900 nM.

In the case of `O=C1Nc2c(Br)cccc2/C1=C\C(=O)c1cccnc1`, the figures for the IC50 in assay [1] and in assay [2] were 2900 nM and 3200 nM, respectively.

With `O=C1Nc2cccc(Cl)c2/C1=C\C(=O)c1ccncc1`, the 50% inhibitory concentration (IC50) in assay [1] is 1200 nM; in assay [2] it was 1000 nM.

Consider `CCOC(=O)CN1C(=O)/C(=C/C(=O)c2cccnc2)c2c(Cl)cccc21`, for which the results for the IC50 in assay [1] and in assay [2] were 1800 nM and 2500 nM, respectively.

Regarding `CN1C(=O)/C(=C/C(=O)c2cccnc2)c2c(Cl)cccc21`, in assay [1], the midpoint of inhibition, the IC50, lay at 4000 nM and the affinity corresponds to a Ki of 4000 nM. In addition, the 50% inhibitory concentration (IC50) in assay [2] is 11000 nM.

For `Nc1ccc(C(=O)/C=C2/C(=O)Nc3cccc(Cl)c32)cc1`, in assay [4], the inhibition is 65%. For the same compound, the values for the IC50 in assay [1] and in assay [2] were 1100 nM and 3000 nM, respectively.

With `O=C1Nc2ccc([N+](=O)[O-])cc2/C1=C\C(=O)c1cccnc1`, the IC50 worked out at 7900 nM in assay [1] and 1700 nM in assay [2].

In turn, `Cc1cc(CN2C(=O)C(=O)c3ccccc32)c(C)cc1CN1C(=O)C(=O)c2ccccc21` registered a half-inhibitory concentration (IC50) in assay [1] greater than 250000 nM.

In assay [1], `O=C1Nc2ccc(Oc3ccc4c(c3)C(=O)C(=O)N4)cc2C1=O` had a half-maximal inhibitory concentration (IC50) of 25000 nM and an inhibition constant (Ki) of 3000 nM.

For the compound `COC(=O)c1ccc(CN2C(=O)/C(=C/C(=O)c3cccnc3)c3c(Cl)cccc32)cc1`, the figures for the IC50 in assay [1] and in assay [2] were 1200 nM and 660 nM, respectively.

`O=C1Nc2c(Cl)cccc2/C1=C\C(=O)c1cccnc1` had an inhibition in assay [4] of 70%. For the same compound, the figures for the IC50 in assay [1] and in assay [2] were 7300 nM and 1600 nM, respectively.

In assay [4], `O=C1Nc2cccc(Cl)c2/C1=C\C(=O)c1ccc(Cl)cc1` displayed an inhibition of 60%. The IC50 in assay [1] was 800 nM; in assay [2] it was 90 nM.

`O=C1Nc2ccccc2/C1=C\C(=O)c1cccnc1`: in assay [1], the midpoint of inhibition, the IC50, lay at 22000 nM and the affinity corresponds to a Ki of 12000 nM. This compound also gave a half-inhibitory concentration (IC50) in assay [2] of 8500 nM.

In the case of `CC(=O)/C=C1/C(=O)Nc2cc(F)ccc21`, in assay [1], the IC50 stood at 11000 nM and the affinity, expressed as Ki, was 5400 nM. The compound further displayed a half-maximal inhibitory concentration (IC50) in assay [2] of 20000 nM.

Turning to `O=C1C(=O)N(CN2C(=O)C(=O)c3ccccc32)c2ccccc21`, in assay [1], 18000 nM corresponded to half-maximal inhibition (IC50) and affinity was put at a Ki of 10000 nM.

With `O=C1Nc2ccc(Cl)cc2/C1=C\C(=O)c1cccnc1`, the concentration for half-maximal inhibition (IC50) in assay [1] turned out to be 6000 nM; in assay [2], 1200 nM.

For `CC(=O)/C=C1/C(=O)Nc2cc(OC(F)(F)F)ccc21`, the IC50 in assay [1] came out at 3600 nM; in assay [2] it was 2600 nM.

On to `O=C(/C=C1/C(=O)N(CC2CCCCC2)c2cccc(Cl)c21)c1cccnc1`, for which the IC50 in assay [1] came to 2100 nM; in assay [2] it was 6700 nM.

`COc1cccc(C(=O)/C=C2/C(=O)Nc3cccc(Cl)c32)c1`: the IC50 turned out to be 1000 nM in assay [1] and 1100 nM in assay [2].

For `CC(=O)/C=C1/C(=O)Nc2ccccc21`, in assay [1], the 50% inhibitory concentration (IC50) was 11000 nM and the Ki came to 10000 nM. Also, in assay [2], the IC50 was determined as 19000 nM.

Regarding `O=C1Nc2cccc(Cl)c2/C1=C\C(=O)c1cccc(Cl)c1`, the IC50 in assay [1] is 700 nM; in assay [2], 2800 nM.

For the compound `COc1ccncc1C(=O)/C=C1/C(=O)Nc2cccc(Cl)c21`, the inhibition in assay [4] came out at 50%. The figures for the IC50 in assay [1] and in assay [2] were 1400 nM and 950 nM, respectively.

With `O=C1Nc2ccc(Br)cc2/C1=C\C(=O)c1cccnc1`, the 50% inhibitory concentration (IC50) was determined as 4800 nM in assay [1] and 560 nM in assay [2]. Besides, the Ki in assay [1] amounted to 3000 nM; in assay [2], 680 nM.

In the case of `Cc1cc(C)c(CN2C(=O)C(=O)c3ccccc32)cc1CN1C(=O)C(=O)c2ccccc21`, in assay [1], the IC50 was determined as 40000 nM and the Ki worked out at 11000 nM.

In assay [1], `CC(=O)/C=C1/C(=O)Nc2ccc(Cl)cc21` yielded an IC50 of 4300 nM and a Ki of 900 nM. In assay [2], it took 3700 nM to reach half-maximal inhibition (IC50).

On to `O=C1Nc2cccc(Cl)c2/C1=C\C(=O)c1ccccn1`, for which the IC50 in assay [1] is 1100 nM; in assay [2], 890 nM.
